Shown are actives, neighbours in structure and some others; about 2.9% of the full set was active somewhere.
HCV core dimer = HCV core protein dimerization inhibition; inhibition, % at 5 µM; AID 1899; TR-FRET GST/Flag-core106 dimerization, 1536-well; 300,000 tested, 0.33% active;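 active = inhibition above the mean of all tested compounds plus 3 SD, set per screening campaign, cut at about 45% in these data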
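Material: Tagged HCV core106 pair (GST and Flag) | Amount: GST-core106 13.5 nM, Flag-core106 17 nM | Medium: KF-containing HEPES buffer, pH 7.45, DTT, CHAPS, BSA | Reagent: Eu donor and XL665 acceptor anti-tag antibodies | Schedule: 4 h at 22.5 °C | Technique: Time-resolved FRET, ex 340 nm, em 617 and 671 nm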
ABHD5-PLIN5 inh = inhibitors of human ABHD5-perilipin-5 interaction; Q00G26+Q8WTS1; inhibition, % at 4 µM; Split G. princeps luciferase complementation, luminescence, 4 h; 360,000 tested, 0.78% active;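 active = inhibition above the mean inhibition across every tested compound plus 3 SD, cut at about 22% in these data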;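 note: 0% = DMSO only wells and the 100% control is not disclosed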
A3A deaminase = blocks human APOBEC3A ssDNA deamination; 330,000 tested, 0.41% active; P31941; recombinant A3A, FAM/TAMRA ssDNA deamination fluorescence; AID 493011; inhibition, % at 20 µM;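 active = at least 40% inhibition at 20 µM here, with at most 30% in a related deaminase screen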;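 note: plate controls were A3A with DMSO for no effect and wells lacking A3A enzyme for full effect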
HCV NS3 hel inh = blocks Hepatitis C virus NS3 helicase unwinding. NS3 helicase DNA unwinding, Cy5 molecular beacon fluorescence. inhibition, % at 10.9 µM. 290,000 tested, 0.56% active. AID 1800;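 active = inhibition above the mean of all tested compounds plus 3 SD, set per campaign, cut at about 35% in these data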;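 note: 0% = DMSO wells and 100% = thioflavine S control wells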
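Compound dosing – single dose, 10.9 µM nominal final, DMSO 0.8% final · System – NS3 helicase fragment of HCV · Buffer or medium – MOPS pH 6.5, MgCl2, DTT, Tween20, BSA · Signal – Cy5 beacon fluorescence read at start and 1 h · Also added – annealed dual-labelled DNA beacon duplex, ATP-started · Schedule – 1 h at 25 °C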
A3G deaminase = blocks human APOBEC3G single-stranded DNA deamination. Q9HC16. recombinant A3G, ssDNA deamination FAM/TAMRA fluorescence. inhibition, % at 20 µM. 330,000 tested, 0.28% active. AID 493012;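 active = inhibition of at least 40% at 20 µM, with no more than 30% in the related APOBEC3A deaminase screen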;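 note: plate controls were DMSO wells with A3G for no effect and wells lacking A3G enzyme for full effect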
PRMT1 inh = blocks human protein arginine methyltransferase 1 | Q99873 | recombinant PRMT1, activity-based probe fluorescence polarization | inhibition, % at 2.79 µM | 370,000 tested, 1.3% active;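 active = inhibition above about 21% made by adding two undisclosed values, limit read from the data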
Target sequence (Q99873 whole entry, looked up): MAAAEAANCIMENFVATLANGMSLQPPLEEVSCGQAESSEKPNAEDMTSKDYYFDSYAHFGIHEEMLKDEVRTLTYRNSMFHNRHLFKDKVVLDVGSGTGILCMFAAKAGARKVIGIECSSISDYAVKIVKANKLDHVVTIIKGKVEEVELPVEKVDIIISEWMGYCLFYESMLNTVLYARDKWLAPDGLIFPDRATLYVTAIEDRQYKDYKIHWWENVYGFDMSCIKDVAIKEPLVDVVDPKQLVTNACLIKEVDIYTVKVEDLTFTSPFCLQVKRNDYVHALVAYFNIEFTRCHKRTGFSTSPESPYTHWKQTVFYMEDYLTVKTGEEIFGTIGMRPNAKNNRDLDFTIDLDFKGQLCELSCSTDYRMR
A3A conf = confirmation of human APOBEC3A DNA deaminase inhibitors; 1,400 tested, 63% active; inhibition, % at 20 µM; shares compounds with A3A deaminase; recombinant A3A, ssDNA deaminase UDG fluorescence assay;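 active = inhibition reaching a set limit, 80% of the first screen's cutoff, at 20 µM in any replicate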;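 note: plate controls were DMSO wells with A3A for no effect and wells lacking A3A enzyme for full effect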
UDG A3A counter = inhibits UDG, flagging false APOBEC3A inhibitors; UDG counterscreen, FAM/TAMRA uracil oligo fluorescence; shares compounds with A3A deaminase; inhibition, % at 20 µM; 1,000 tested, under 10 active; call rule not given here
* hit, by the source's call; x = no result shown.

SMILES | HCV core dimer | ABHD5-PLIN5 inh | A3A deaminase | HCV NS3 hel inh | A3G deaminase | PRMT1 inh | A3A conf | UDG A3A counter
O=C(NCc1ccc2c(c1)OCO2)C1CCCN1S(=O)(=O)c1ccc(F)cc1 (stereo not drawn) | 4.1 | -2.1 | 55.1* | 10.5 | -7.3 | 5.2 | -4.3 | 2.5
Cc1cccc(C(=O)Oc2ccc(/C=N/NC(=O)c3cc(O)cc(O)c3)cc2)c1 | x | -10.6 | 69.2* | 7.0 | 23.7 | 8.7 | 77.2* | 2.1
Cc1ccc(/C=N/n2c(-c3ccccc3)n[nH]c2=S)cc1 | 2.5 | -6.7 | -7.8 | 0.3 | 10.7 | 16.5 | x | x
O=C(CSc1nc2ccccc2c(=O)[nH]1)c1cccs1 | 0.0 | -6.0 | 44.3* | 6.8 | 0.0 | 3.6 | -0.1 | x
CCCCN(C(=O)c1ccc([N+](=O)[O-])o1)c1c(N)n(CC(C)C)c(=O)[nH]c1=O | 4.9 | 1.4 | 44.0* | x | 8.6 | 8.7 | 9.4 | x
Nc1ccc(/C=C/C(=O)c2ccco2)cc1 | -2.5 | 11.3 | 5.5 | -11.3 | 3.3 | -1.2 | x | x
O=C(NCCc1ccccc1Cl)[C@@H]1CCCN1C(=O)[C@@H](NC(=O)N1CCOCC1)C1CCCCC1 | x | x | x | x | x | 6.8 | x | x
COC(=O)C=C1CCC2C3CCC4=CC(=O)C(Br)CC4(C)C3C(=O)CC12C (stereo not drawn) | x | -2.4 | x | x | x | 3.2 | x | x
COC(=O)C1=C(C)N(CC2CC2)C(=NCCN2CCOCC2)N[C@H]1c1ccccc1 | 7.8 | 1.3 | 71.2* | -10.3 | 21.5 | x | 68.5* | 1.4
CCCCn1c(N)c(N(CCC(C)C)C(=O)c2ccc(N3CCCC3=O)cc2)c(=O)[nH]c1=O | 1.0 | -11.7 | 42.7* | x | -0.8 | 0.7 | 18.2 | 3.2
O=c1cc(-c2ccccc2Cl)oc2cc(O)cc(O)c12 | -4.0 | -2.1 | 1.5 | -1.7 | 5.0 | 0.4 | x | x
CCN(CC)CCOc1ccc(-c2c(C)c3c(ccc4ccccc43)oc2=O)cc1 | x | 6.0 | x | x | x | -3.2 | x | x
C[N+]1(C2CCC3CCC2C3O)CCCC1 (stereo not drawn) | -3.6 | -1.6 | 40.7* | 1.7 | 26.3 | -1.5 | 67.1* | 6.2
C#CCOCCOCCOCCNc1nc(N2CCN(C(=O)[C@H](Cc3cc4ccccc4[nH]3)n3cc([C@@H](N)C(C)CC)nn3)CC2)nc(N2CCN(C(=O)[C@H](Cc3cc4ccccc4[nH]3)n3cc([C@@H](N)Cc4ccc(O)cc4)nn3)CC2)n1 (stereo partly drawn) | -44.1 | x | 0.5 | -43.3 | 0.2 | x | x | x
Cc1ccc(CN2C(=O)N/C(=C\c3ccc(-c4ccc(C(=O)O)cc4C)o3)C2=O)cc1 | 13.0 | 0.8 | 52.9* | 5.5 | 20.6 | 0.7 | 31.7* | -1.1
CS(=O)(=O)c1ccc(C(=O)N2CC(=O)Nc3ccccc32)cc1 | -14.2 | -10.3 | 54.3* | 9.9 | 4.7 | -2.5 | 21.4 | x
CCOC(=O)c1sc2nc(C)n(N)c(=O)c2c1C | -0.4 | -8.4 | -2.5 | 1.8 | -5.9 | -1.1 | x | x
Cc1ccc(S(=O)(=O)N2CCN(C(=O)COC(=O)CSc3cc(C)ccc3C)CC2)c(C)c1 | x | 7.9 | 0.3 | x | -6.4 | 1.8 | x | x
Cc1cccc(N2C(=O)CC(Sc3nc(C)c4c(n3)CCCC4)C2=O)c1 (stereo not drawn) | 10.1 | 6.3 | -6.2 | -4.1 | -6.6 | 2.9 | x | x
CC1=C(C(=O)N2CCCCCC2)CC(CC(=O)NC2CCCC2)C(=O)N1CCC1=CCCCC1 (stereo not drawn) | x | 8.0 | x | x | x | 1.6 | x | x
O=C(OCCN1CCN(C2CN(Cc3cn(Cc4ccccc4C(F)(F)F)nn3)S(=O)(=O)C2)CC1)c1cc2ccccc2o1 (stereo not drawn) | x | x | x | x | x | -1.1 | x | x
Cc1ccc(/C=C2\SC(N)=NC2=O)s1 | -26.6 | -5.7 | 56.1* | 1.2 | -1.9 | -6.3 | -2.0 | -2.1
Cc1ccc(C(NC(=O)C(C)C)c2cc([N+](=O)[O-])c3cccnc3c2O)cc1 (stereo not drawn) | -3.3 | 2.0 | -4.9 | 3.7 | 6.8 | 5.8 | x | x
Cc1ccc(NC(=O)CN(C)CC(=O)Nc2ccc(F)c(Cl)c2)cc1 | -3.8 | 4.5 | 61.0* | -6.6 | 15.6 | 0.3 | 4.4 | x

Compound activity deposited in PubChem BioAssay by several laboratories.
